From publication PMC1390681 (Nucleic Acids Research, 2006)

Legend:
NC•SL4 = experiment: NC–RNA inhibition: ligand added to preformed NC•SL4 complex, ESI-FTMS; assay type: binding, HIV-1; details: 0.35–17.5 µM ligand added to preformed complex
Procedure, shortened: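 NC was expressed in E. coli BL21(DE3)-pLysE and purified non-denaturing, with two Zn2+ confirmed by MS. It was mixed equimolar with refolded hairpin (SL4 stem extended by three base pairs) for 15 min at room temperature, forming a 1:1 complex. Ligand (0.35–17.5 µM) was added to ~3.5 µM complex in 100 mM ammonium acetate pH 7.5, then read by negative-ion ESI-FTMS. IC50 at 0.5 fractional occupancy, from competition-isotherm fit, triplicate.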

NC•SL3 = experiment: NC–RNA inhibition: ligand added to preformed NC•SL3 complex, ESI-FTMS; assay type: binding, HIV-1; details: for ligand effect on NC•SL3 complex: 0.35–17.5 µM ligand added to preformed complex
NC•SL2 = experiment: NC–RNA inhibition: ligand added to preformed NC•SL2 complex, ESI-FTMS; assay type: binding, HIV-1; details: 0.35–17.5 µM ligand added to preformed complex
SL2 = experiment: Multiplexed binding assay, ternary ligand mixture added to SL2, ESI-FTMS; design: species or system HIV-1; details: ternary mixture of vancomycin, mitoxantrone and neomycin B; negative control
Procedure, shortened: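 SL2 hairpin (HIV-1 NL4-3 sequence), desalted in 100 mM ammonium acetate pH 7.5, heated 95°C 3 min, ice-cooled. Equimolar mix of up to three ligands added stepwise to 0.35 µM final RNA, giving 0.35–17.5 µM total ligand. Incubated 15 min at room temperature. Analysed by 2-propanol-assisted nanospray ESI-FTMS (7 T, negative ion). Species quantified from signal intensities divided by charge state.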

Row | Structure (SMILES) | ligand effect on NC•SL4 complex (NC•SL4) | ligand effect on NC•SL3 complex (NC•SL3) | ligand effect on NC•SL2 complex (NC•SL2) | equivalents of ligand bound to NC•SL3 complex (ternary species) (NC•SL3; 5-fold addition of ligand) | binding to SL2 in multiplexed assay (SL2)
1 | CN(C)[C@@H]1C(O)=C(C(N)=O)C(=O)[C@@]2(O)C(O)=C3C(=O)c4c(O)ccc(Cl)c4[C@@](C)(O)[C@H]3C[C@@H]12 [Chlorotetracycline, chlorotetracycline] | No Effect | No Effect | No Effect |  | 
2 | O=C1c2c(O)ccc(O)c2C(=O)c2c(NCCNCCO)ccc(NCCNCCO)c21 [Mitoxantrone, mitoxantrone] |  | no detectable signs of dissociation |  | up to three | 
3 | CN[C@H](CC(C)C)C(=O)N[C@H]1C(=O)N[C@@H](CC(N)=O)C(=O)N[C@H]2C(=O)N[C@H]3C(=O)N[C@H](C(=O)N[C@H](C(=O)O)c4cc(O)cc(O)c4-c4cc3ccc4O)[C@H](O)c3ccc(c(Cl)c3)Oc3cc2cc(c3O[C@@H]2O[C@H](CO)[C@@H](O)[C@H](O)[C@H]2O[C@H]2C[C@](C)(N)[C@H](O)[C@H](C)O2)Oc2ccc(cc2Cl)[C@H]1O [vancomycin] |  |  |  |  | no binding was observed
4 | Cn1cc(NC(=O)c2cc(NC(=O)c3cc(NC=O)cn3C)cn2C)cc1C(=O)NCCC(=N)N [Distamycin A, distamycin A] | No Effect |  | No Effect |  | 
